Results as given in ChEMBL document CHEMBL1255409, “In vitro activity of ceftaroline against 623 diverse strains of anaerobic bacteria” (2010).
Values after ≈ are worked out from the molar mass of the structure shown.

Tests used:
Type in all cases: functional
[1] = system: Parabacteroides distasonis; assay: Antimicrobial activity against Bacteroides distasonis under anaerobic conditions after 44 hrs by CLSI-M11-47 protocol based agar dilution method
In short: (§1)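 Reference agar dilution per CLSI M11-A7 with plates made on test day. Clinical isolates were stored at −70°C in 20% skim milk, subcultured twice, and 48-h cell paste was suspended in brucella broth to 0.5 McFarland. About 10^5 CFU/spot was applied with a Steers replicator. Plates were incubated 44 h at 37°C anaerobically. MIC was the lowest concentration giving complete inhibition or marked growth reduction versus the drug-free control.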

Bacteroides ovatus = assay: Antimicrobial activity against Bacteroides ovatus under anaerobic conditions after 44 hrs by CLSI-M11-47 protocol based agar dilution method; in short: as §1
Bacteroides uniformis = assay: Antimicrobial activity against Bacteroides uniformis under anaerobic conditions after 44 hrs by CLSI-M11-47 protocol based agar dilution method; in short: as §1
Prevotella bivia = assay: Antimicrobial activity against Prevotella bivia under anaerobic conditions after 44 hrs by CLSI-M11-47 protocol based agar dilution method
In short: (§2)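 Clinical isolates were stored at −70°C in 20% skim milk and identified phenotypically or by partial 16S rRNA sequencing. Each strain was subcultured twice from frozen stock. Cell paste from 48-h cultures was suspended in brucella broth to a 0.5 McFarland standard. About 10^5 CFU per spot were applied by Steers replicator to agar dilution plates prepared on the day of testing. Plates were incubated 44 h at 37°C in an anaerobic chamber. MIC was taken as the lowest concentration giving complete inhibition or marked reduction of growth versus the drug-free control.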

Prevotella corporis = assay: Antimicrobial activity against Prevotella corporis under anaerobic conditions after 44 hrs by CLSI-M11-47 protocol based agar dilution method; in short: as §2
Prevotella denticola = assay: Antimicrobial activity against Prevotella denticola under anaerobic conditions after 44 hrs by CLSI-M11-47 protocol based agar dilution method; in short: as §2
Prevotella disiens = assay: Antimicrobial activity against Prevotella disiens under anaerobic conditions after 44 hrs by CLSI-M11-47 protocol based agar dilution method; in short: as §2
Hoylesella loescheii = assay: Antimicrobial activity against Prevotella loescheii under anaerobic conditions after 44 hrs by CLSI-M11-47 protocol based agar dilution method; in short: as §2
Prevotella tannerae = assay: Antimicrobial activity against Prevotella tannerae under anaerobic conditions after 44 hrs by CLSI-M11-47 protocol based agar dilution method; settings: Alloprevotella tannerae; in short: as §2
[2] = system: Porphyromonas asaccharolytica; assay: Antimicrobial activity against Porphyromonas asaccharolyticus under anaerobic conditions after 44 hrs by CLSI-M11-47 protocol based agar dilution method; in short: as §2
Porphyromonas somerae = assay: Antimicrobial activity against Porphyromonas somerae under anaerobic conditions after 44 hrs by CLSI-M11-47 protocol based agar dilution method; in short: as §2
[3] = system: Fusobacterium necrophorum; assay: Antimicrobial activity against Fusobacterium necrophorum under anaerobic conditions after 44 hrs by CLSI-M11-47 protocol based agar dilution method; in short: as §1
Fusobacterium mortiferum = assay: Antimicrobial activity against Fusobacterium mortiferum under anaerobic conditions after 44 hrs by CLSI-M11-47 protocol based agar dilution method; in short: as §1
Anaerococcus tetradius = assay: Antimicrobial activity against Anaerococcus tetradius under anaerobic conditions after 44 hrs by CLSI-M11-47 protocol based agar dilution method; in short: as §1
Parvimonas micra = assay: Antimicrobial activity against Parvimonas micra under anaerobic conditions after 44 hrs by CLSI-M11-47 protocol based agar dilution method; in short: as §2
Anaerococcus octavius = assay: Antimicrobial activity against Anaerococcus octavius under anaerobic conditions after 44 hrs by CLSI-M11-47 protocol based agar dilution method; in short: as §1
Gemella sanguinis = assay: Antimicrobial activity against Gemella sanguinis under anaerobic conditions after 44 hrs by CLSI-M11-47 protocol based agar dilution method; in short: as §2
Peptoniphilus harei = assay: Antimicrobial activity against Peptoniphilus harei under anaerobic conditions after 44 hrs by CLSI-M11-47 protocol based agar dilution method; in short: as §2
Actinomyces turicensis = assay: Antimicrobial activity against Actinomyces turicensis under anaerobic conditions after 44 hrs by CLSI-M11-47 protocol based agar dilution method; settings: Schaalia turicensis; in short: as §1
Collinsella aerofaciens = assay: Antimicrobial activity against Colinsella aerofaciens under anaerobic conditions after 44 hrs by CLSI-M11-47 protocol based agar dilution method; in short: as §1
Solobacterium moorei = assay: Antimicrobial activity against Solobacterium moorei under anaerobic conditions after 44 hrs by CLSI-M11-47 protocol based agar dilution method; in short: as §2
Lacticaseibacillus casei = assay: Antimicrobial activity against Lactobacillus casei under anaerobic conditions after 44 hrs by CLSI-M11-47 protocol based agar dilution method; in short: as §2
[4] = system: Lacticaseibacillus rhamnosus; assay: Antimicrobial activity against Lactobacillus rhamnosus under anaerobic conditions after 44 hrs by CLSI-M11-47 protocol based agar dilution method; in short: as §2
Clostridium citroniae = assay: Antimicrobial activity against Clostridium citroniae under anaerobic conditions after 44 hrs by CLSI-M11-47 protocol based agar dilution method; settings: Enterocloster citroniae; in short: as §1
Clostridium baratii = assay: Antimicrobial activity against Clostridium baratii under anaerobic conditions after 44 hrs by CLSI-M11-47 protocol based agar dilution method
[5] = system: Paraclostridium bifermentans; assay: Antimicrobial activity against Clostridium bifermentans under anaerobic conditions after 44 hrs by CLSI-M11-47 protocol based agar dilution method; in short: as §1
Clostridium butyricum = assay: Antimicrobial activity against Clostridium butyricum under anaerobic conditions after 44 hrs by CLSI-M11-47 protocol based agar dilution method
Clostridium cadaveris = assay: Antimicrobial activity against Clostridium cadaveris under anaerobic conditions after 44 hrs by CLSI-M11-47 protocol based agar dilution method; in short: as §1
Clostridium hylemonae = assay: Antimicrobial activity against Clostridium hylemonae under anaerobic conditions after 44 hrs by CLSI-M11-47 protocol based agar dilution method; in short: as §1
[6] = system: Paeniclostridium sordellii; assay: Antimicrobial activity against Clostridium sordellii under anaerobic conditions after 44 hrs by CLSI-M11-47 protocol based agar dilution method; settings: Paraclostridium sordellii; in short: as §1
Clostridium subterminale = assay: Antimicrobial activity against Clostridium subterminale under anaerobic conditions after 44 hrs by CLSI-M11-47 protocol based agar dilution method; in short: as §1
Clostridium tertium = assay: Antimicrobial activity against Clostridium tertium under anaerobic conditions after 44 hrs by CLSI-M11-47 protocol based agar dilution method; in short: as §1

CCC[C@@H]1C[C@@H](C(=O)N[C@@H]([C@H]2O[C@H](SC)[C@H](O)[C@@H](O)[C@H]2O)[C@H](C)Cl)N(C)C1 [CLINDAMYCIN]
MIC50 [1]: 4 µg/mL (≈ 9.41 µM) | MIC90 [1]: > 128 µg/mL | MIC50 (Bacteroides ovatus): 4 µg/mL (≈ 9.41 µM) | MIC90 (Bacteroides ovatus): > 128 µg/mL | MIC50 (Bacteroides uniformis): 4 µg/mL (≈ 9.41 µM) | MIC90 (Bacteroides uniformis): > 128 µg/mL | MIC50 (Prevotella bivia): ≤ 0.03 µg/mL | MIC90 (Prevotella bivia): > 128 µg/mL | MIC50 (Prevotella corporis): ≤ 0.03 µg/mL | MIC90 (Prevotella corporis): 128 µg/mL (≈ 301 µM) | MIC50 (Prevotella denticola): ≤ 0.03 µg/mL | MIC90 (Prevotella denticola): 128 µg/mL (≈ 301 µM) | MIC50 (Prevotella disiens): ≤ 0.03 µg/mL | MIC90 (Prevotella disiens): 128 µg/mL (≈ 301 µM) | MIC50 (Hoylesella loescheii): ≤ 0.03 µg/mL | MIC90 (Hoylesella loescheii): 128 µg/mL (≈ 301 µM) | MIC50 (Prevotella tannerae): ≤ 0.03 µg/mL | MIC90 (Prevotella tannerae): 128 µg/mL (≈ 301 µM) | MIC50 [2]: ≤ 0.03 µg/mL | MIC90 [2]: > 128 µg/mL | MIC50 (Porphyromonas somerae): ≤ 0.03 µg/mL | MIC90 (Porphyromonas somerae): > 128 µg/mL | MIC50 [3]: ≤ 0.03 µg/mL | MIC90 [3]: 0.06 µg/mL (≈ 0.141 µM) | MIC50 (Fusobacterium mortiferum): 0.06 µg/mL (≈ 0.141 µM) | MIC90 (Fusobacterium mortiferum): 1 µg/mL (≈ 2.35 µM) | MIC50 (Anaerococcus tetradius): 0.5 µg/mL (≈ 1.18 µM) | MIC90 (Anaerococcus tetradius): 128 µg/mL (≈ 301 µM) | MIC50 (Parvimonas micra): 0.25 µg/mL (≈ 0.588 µM) | MIC90 (Parvimonas micra): 16 µg/mL (≈ 37.6 µM) | MIC50 (Anaerococcus octavius): 0.125 µg/mL (≈ 0.294 µM) | MIC90 (Anaerococcus octavius): 64 µg/mL (≈ 151 µM) | MIC50 (Gemella sanguinis): 0.125 µg/mL (≈ 0.294 µM) | MIC90 (Gemella sanguinis): 64 µg/mL (≈ 151 µM) | MIC50 (Peptoniphilus harei): 0.125 µg/mL (≈ 0.294 µM) | MIC90 (Peptoniphilus harei): 64 µg/mL (≈ 151 µM) | MIC50 (Actinomyces turicensis): 0.06 µg/mL (≈ 0.141 µM) | MIC90 (Actinomyces turicensis): 128 µg/mL (≈ 301 µM) | MIC50 (Collinsella aerofaciens): 0.06 µg/mL (≈ 0.141 µM) | MIC90 (Collinsella aerofaciens): 2 µg/mL (≈ 4.71 µM) | MIC50 (Solobacterium moorei): 0.06 µg/mL (≈ 0.141 µM) | MIC90 (Solobacterium moorei): 2 µg/mL (≈ 4.71 µM) | MIC50 (Lacticaseibacillus casei): 1 µg/mL (≈ 2.35 µM) | MIC90 (Lacticaseibacillus casei): 2 µg/mL (≈ 4.71 µM) | MIC50 [4]: 1 µg/mL (≈ 2.35 µM) | MIC90 [4]: 2 µg/mL (≈ 4.71 µM) | MIC50 (Clostridium citroniae): 0.5 µg/mL (≈ 1.18 µM) | MIC90 (Clostridium citroniae): 2 µg/mL (≈ 4.71 µM) | MIC50 (Clostridium baratii): 2 µg/mL (≈ 4.71 µM) | MIC90 (Clostridium baratii): 128 µg/mL (≈ 301 µM) | MIC50 [5]: 2 µg/mL (≈ 4.71 µM) | MIC90 [5]: 128 µg/mL (≈ 301 µM) | MIC50 (Clostridium butyricum): 2 µg/mL (≈ 4.71 µM) | MIC90 (Clostridium butyricum): 128 µg/mL (≈ 301 µM) | MIC50 (Clostridium cadaveris): 2 µg/mL (≈ 4.71 µM) | MIC90 (Clostridium cadaveris): 128 µg/mL (≈ 301 µM) | MIC50 (Clostridium hylemonae): 2 µg/mL (≈ 4.71 µM) | MIC90 (Clostridium hylemonae): 128 µg/mL (≈ 301 µM) | MIC50 [6]: 2 µg/mL (≈ 4.71 µM) | MIC90 [6]: 128 µg/mL (≈ 301 µM) | MIC50 (Clostridium subterminale): 2 µg/mL (≈ 4.71 µM) | MIC90 (Clostridium subterminale): 128 µg/mL (≈ 301 µM) | MIC50 (Clostridium tertium): 2 µg/mL (≈ 4.71 µM) | MIC90 (Clostridium tertium): 128 µg/mL (≈ 301 µM)
